From ChEMBL document CHEMBL2177098, “Synthesis and evaluation of novel ¹⁸F labeled 2-pyridinylbenzoxazole and 2-pyridinylbenzothiazole derivatives as ligands for positron emission tomography (PET) imaging of β-amyloid plaques” (J Med Chem, 2012)
Active and inactive are the calls of the source. No cut-off for these calls is given here.

Legend:
[1] = Displacement of [125I]-IMPY from amyloid beta (1 to 42) fibrils after 2 hrs by gamma-counting analysis
Method in brief: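 Competition binding with aggregated Aβ1-42 fibrils and [125I]IMPY (60000−100000 cpm/100 μL) in 0.05% BSA (1 mL total); inhibitors 10⁻⁴−10^−8.5 M in ethanol. Incubated 37 °C for 2 h, then GF/B vacuum filtration with PBS (0.02 M, pH 7.4) washes and γ counting. Three repeats; IC50 converted to Ki by Cheng−Prusoff.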

Mus musculus [2] = species: Mus musculus; assay: Binding affinity to amyloid beta plaques in transgenic C57BL6 mouse hippocampus expressing APP Swedish mutant/PSEN1 at 370 KBq/100 ul after 1 hr by autoradiographic analysis; type: tissue-based; conditions: tested as the 18F-labelled form
Method in brief: (§1)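 Paraffin brain sections from 12-month-old Tg mice (C57BL6, APPswe/PSEN1) and age-matched controls, deparaffinized through xylene and graded ethanol, then PBS (0.2 M, pH 7.4) 30 min. Incubated with 18F tracer (370 KBq per 100 μL) 1 h at room temperature, washed in 40% EtOH, rinsed in water, then phosphor plate exposure 2 h. The same sections were afterwards stained with 0.125% thioflavin S in 10% EtOH for 3 min and washed in 40% EtOH.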

Mus musculus [3] = species: Mus musculus; assay: Binding affinity to amyloid beta plaques in transgenic C57BL6 mouse cortex expressing APP Swedish mutant/PSEN1 at 370 KBq/100 ul after 1 hr by autoradiographic analysis; conditions: tested as the 18F-labelled form; method in brief: as §1
Mus musculus [4] = species: Mus musculus; assay: Binding affinity to amyloid beta plaques in transgenic C57BL6 mouse cortex expressing APP Swedish mutant/PSEN1 at 370 KBq/100 ul after 1 hr by thioflavinS-staining method; conditions: tested as the 18F-labelled form; method in brief: as §1
Mus musculus [5] = species: Mus musculus; assay: Binding affinity to amyloid beta plaques in transgenic C57BL6 mouse hippocampus expressing APP Swedish mutant/PSEN1 at 370 KBq/100 ul after 1 hr by thioflavinS-staining method; type: tissue-based; conditions: tested as the 18F-labelled form; method in brief: as §1

Row | SMILES | Ki [1] | Activity (Mus musculus [2]) | Activity (Mus musculus [3]) | Activity (Mus musculus [4]) | Activity (Mus musculus [5])
1 | CN(C)c1ccc(-c2nc3cc(OCCOCCF)ccc3o2)cn1 | 7.3 nM | – | – | – | –
2 | CNc1ccc(-c2nc3cc(OCCOCCF)ccc3o2)cn1 | 102 nM | – | – | – | –
3 | CN(C)c1ccc(-c2nc3cc(OCCOCCOCCF)ccc3o2)cn1 | 9.9 nM | Active | Active | Active | Active
